Compounds with a hit are over-represented: about 0.92% of the library has one in this group of screens.
RAD52 inh: inhibitors of human RAD52 DNA annealing; recombinant RAD52 DNA annealing, FRET fluorescence; AID 651710; P43351; actives 0.46% (n = 360,000); inhibition, % at 18.7 µM;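 active means every replicate showing at least 50% inhibition; inconclusive means mean inhibition at least 50% but not in every replicate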
RAD54 inh: RAD54 (human) branch migration inhibition; Q92698; inhibition, % at 10.4 µM; RAD54 Holliday junction branch migration, FAM/BHQ fluorescence; actives 0.14% (n = 360,000);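 active means mean normalized replicate activity at least 40 and at least half of replicates scoring 40 or more; inconclusive means only one of the two criteria met; inactive means mean below 40 and under half of replicates reaching 40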;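 further: 0% = median of neutral control wells and 100% = median of positive control wells; inhibitors cause a drop in the FAM fluorescence signal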
N-glyco inh: blocks N-linked glycosylation in D54 reporter cells; D54 ERlucT glycosylation luciferase reporter, 24 h; percent of 100 nM tunicamycin response; reporter increase, % at 12.5 µM; actives 0.23% (n = 360,000);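 active means mean luciferase reporter signal, scaled so untreated is 0 and the glycosylation-blocking control 100, at or above a set limit in every replicate; inconclusive means mean reaches the limit but not every replicate does; inactive means mean below the limit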;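 further: luciferase carries N-glycosylation sites so blocking glycosylation raises the light; 0% = median of neutral control wells and 100% = median of 100 nM tunicamycin wells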
AF4-AF9 inh: inhibitors of human MLL-AF4/AF9 interaction | AID 651704 | P42568 | actives 0.47% (n = 350,000) | AlphaScreen, biotin-AF4 peptide binding to FLAG-AF9 | inhibition, % at 10 µM;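 active means every replicate reaching a set inhibition limit, whatever the replicate mean, cut at about 25% in these data; inconclusive means mean inhibition reaches that limit but some replicates miss it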;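 further: 0% = plate neutral control median and 100% = total signal loss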
Target sequence (P42568 whole entry, looked up): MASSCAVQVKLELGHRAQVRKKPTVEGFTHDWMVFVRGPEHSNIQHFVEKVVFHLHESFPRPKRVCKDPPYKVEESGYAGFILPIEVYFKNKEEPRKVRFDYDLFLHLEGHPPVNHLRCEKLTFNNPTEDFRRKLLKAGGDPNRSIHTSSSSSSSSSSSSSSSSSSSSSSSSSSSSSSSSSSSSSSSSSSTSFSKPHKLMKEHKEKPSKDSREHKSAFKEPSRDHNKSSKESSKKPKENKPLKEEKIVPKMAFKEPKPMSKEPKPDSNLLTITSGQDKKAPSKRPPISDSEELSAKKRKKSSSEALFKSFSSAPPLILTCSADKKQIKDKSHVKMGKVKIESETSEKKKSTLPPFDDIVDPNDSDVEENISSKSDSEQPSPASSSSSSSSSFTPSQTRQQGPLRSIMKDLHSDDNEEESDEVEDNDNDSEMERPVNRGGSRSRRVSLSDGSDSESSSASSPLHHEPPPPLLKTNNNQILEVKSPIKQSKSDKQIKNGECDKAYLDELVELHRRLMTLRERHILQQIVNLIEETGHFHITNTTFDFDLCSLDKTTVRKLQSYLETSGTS
FN deposit inh: fibronectin deposition inhibition; actives 0.086% (n = 350,000); AH1F fibroblasts, Alexa488-fibronectin deposition fluorescence, overnight; inhibition, % at 12.6 µM;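 active means mean inhibition across replicates of 30% or more, regardless of how many single replicates reach that level; inconclusive means mean under 30% yet at least half of replicates reach 30%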;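 further: positive control wells lacked labelled fibronectin entirely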
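Schedule: 1 h cell adhesion before compound, then overnight fibronectin incubation; test system: AH1F fibroblast monolayer depositing Alexa488-labelled fibronectin into matrix; quantity: 10000 AH1F cells per well; probe or stimulus: fluorescent fibronectin at 24 nM final; signal: fluorescence, ex 485 nm, em 525 nm; evaluation: percent inhibition as loss of matrix-bound fibronectin fluorescence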
Alpha interfer: interferes with the AlphaScreen assay signal; AID 720494; shares compounds with AF4-AF9 inh; AlphaScreen interference counter-screen, signal luminescence; AC50, µM (top dose mostly 12 µM), inactives show top-dose activity change, negative = inhibition; actives 45% (n = 530); cut-off not given, nearly all actives have AC50 up to about 14 µM
DNA binder FP: DNA binding artifact in RAD52 counter-screen. shares compounds with RAD52 inh. Salmon sperm DNA/acridine orange FP displacement. AC50, µM. actives 8% (n = 1,000). AID 652128;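 active means fitted half-maximal concentration for signal loss at or below twice the highest dose tested, in every separate run, actives reach about 64 µM in these data; inconclusive means runs disagree, or flat partial signal loss, or poor fit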
Starred values were filed as active, the others as inactive; i = inactive; ? = inconclusive; / = no result given; ! = a repeat was not active.

SMILES	RAD52 inh	RAD54 inh	N-glyco inh	AF4-AF9 inh	FN deposit inh	Alpha interfer	others
O=C(c1cccnc1)N1CC(=O)N2[C@H](CO)[C@H](c3ccc(/C=C/c4ccccc4)cc3)[C@H]2C1	-17	/	/	0	/	/
CC(C)Nc1ccc(Nc2ccnc3cc4ccccc4cc23)cc1	99*	/	-7	84*	21	3µM*	DNA binder FP=22µM*
Cc1ccc2c(c1)c1c(n2CC(O)CN2CCCCCC2)CCCC1 (centres undefined)	81*	5	1	35*	-4	-7%	DNA binder FP=i
Cc1noc(C)c1NC(=O)Nc1ccc2c(c1)C(=O)N([C@@H](C)CO)C[C@@H](C)[C@H](CN(C)CC1CCCCC1)OCCCC[C@H](C)O2	17	6	/	1	/	/
Cc1noc(C)c1S(=O)(=O)N(C)C[C@@H]1Oc2ccc(NS(=O)(=O)c3cccs3)cc2CC(=O)N([C@H](C)CO)C[C@@H]1C	/	3	/	6	/	/
COc1ccc(NC(=O)N(C)C[C@@H]2Oc3ncc(C#CC(C)C)cc3C(=O)N([C@H](C)CO)C[C@@H]2C)cc1	19	-1	/	-1	-6	/
COc1ccc(/C=N/Nc2nc(-c3cccc(S(=O)(=O)N4CCCC4)c3)cs2)c(OC)c1	96*	/	-8	10	2	/	DNA binder FP=i
CN(C)c1ccc(C=c2c3ccccc3n3c2cc(-c2ccccc2)[n+]3C)cc1	-12	/	?	43*	-12	4.4µM*
C(=C\c1ccncc1)/c1ccncc1	-3	/	3	21	-2	-19%
CCOc1ccc(CCNC(=O)C2CCN(c3nnc(-n4cccc4)s3)CC2)cc1	-11	-1	3	4	-4	/
C[C@H](CO)N1C[C@H](C)[C@H](CN(C)S(=O)(=O)c2ccc(Cl)cc2)Oc2ccc(NC(=O)CCC(F)(F)F)cc2CC1=O	4	-4	/	0	0	/
CN1CCN(C(c2ccccn2)c2cc(Cl)c3cccnc3c2O)CC1 (centres undefined)	-19	/	10	39*	14	-7%
O=C(O)CCNC(=O)c1ccccc1	-3	0	-1	-2	-2	/
COc1cc(-c2noc(C)c2-c2ccc(N(C)C)nc2)cc(OC)c1OC	-10	-1	?	5	10	/
CNC[C@@H]1OCCCC[C@@H](C)Oc2ccc(NS(=O)(=O)c3cn(C)cn3)cc2C(=O)N([C@H](C)CO)C[C@@H]1C	-3	-31	/	-19	/	/
c1cc2ccc3ccc(CN4CCOCC4)c4ccc(c1)c2c34	/	38	3	/	1	/
C[C@@H]1CN([C@H](C)CO)C(=O)c2cc(NC(=O)C3CCCCC3)ccc2O[C@@H]1CN(C)C(=O)Nc1ccc(F)cc1	13	4	/	0	/	/
CCN(CC)CCN(Cc1cc2cc3c(cc2[nH]c1=O)OCCO3)C(=S)NCCCN(C)C	54*	1	2	2	4	/	DNA binder FP=i
CC(C)OCCCNC(=O)c1cc2c(=O)n(C)c3ccccc3c2n1C	-14	3	4	-1	0	/
CNC(=S)N1N=C(c2ccc(C)cc2)CC1c1ccc(N(C)C)cc1 (centres undefined)	-26	-5	2	31*	-9	-27%
NC(=NCCCCCCN=C(N)/N=C(\N)Nc1ccc(Cl)cc1)/N=C(\N)Nc1ccc(Cl)cc1	95*	59*!	-10	53*!	0	-9%	DNA binder FP=i
CN(C)c1ccc(Nc2nc(N)c3ccccc3n2)cc1	46	22	-20	60*	-6	12µM*	DNA binder FP=i
CSc1nnc2c3cc(F)ccc3n(Cc3ccccc3)c2n1	/	-1	-4	/	2	/
C[C@@H]1CN([C@@H](C)CO)C(=O)c2c(c3ccccc3n2C)-c2ccccc2CO[C@@H]1CN(C)C(=O)[C@@H](Cc1ccccc1)N(C)C	13	-9	/	12	3	/
COCC(=O)N1C[C@@H](C)[C@@H](OC)CN(C)C(=O)c2cc(NC(=O)c3ccc(F)cc3)ccc2OC[C@@H]1C	5	-3	/	-1	8	/
SMILES	RAD52 inh	RAD54 inh	N-glyco inh	AF4-AF9 inh	FN deposit inh	Alpha interfer	others
CC(C)NC(=O)N(C)C[C@H]1Oc2ncc(C#Cc3ccc(F)cc3)cc2C(=O)N([C@H](C)CO)C[C@@H]1C	-3	-2	/	1	-6	/
C[C@H](CO)N1C[C@H](C)[C@@H](CN(C)C(=O)Nc2ccccc2)Oc2ccc(NS(=O)(=O)c3ccc(Cl)cc3)cc2CC1=O	19	-5	/	-1	/	/
Cc1c(CCOC(=O)c2ccc(Cl)cc2Cl)sc[n+]1CC(=O)c1ccc(Br)cc1	37	30	-2	13	/	/	DNA binder FP=i
C[C@H](CO)N1C[C@H](C)[C@@H](CN(C)C(=O)CCN2CCCCC2)Oc2ncc(C#CCN(C)C)cc2C1=O	-2	-8	/	0	8	/
CCCCN(CCCNC(=S)NCCCc1cnc[nH]1)c1ccc(Br)cn1	55*	1	1	23	-6	/	DNA binder FP=i
Cc1ccc(-c2ccc(C3[C@H]4CNC[C@@H]3N4C(=O)Nc3ccc(F)cc3)cc2)cc1 (some centres undefined)	49	/	/	7	-8	/
CN(C)CCNc1ncnc2c1sc1nc(-c3ccccc3)c3c(c12)CCCC3	70*	7	-12	?	5	-14%	DNA binder FP=i
O=C(Cc1cccs1)N/N=C\c1ccc([N+](=O)[O-])s1	-12	/	-7	5	3	/
Cc1noc(C)c1NC(=O)Nc1ccc2c(c1)CC(=O)N([C@@H](C)CO)C[C@@H](C)[C@H](CN(C)S(C)(=O)=O)O2	-9	/	/	-4	/	/
COc1cc(NCCCCCCN)c2ncccc2c1OC	63*	/	9	43*	/	-30%	DNA binder FP=i
C[C@@H]1CN([C@H](C)CO)C(=O)Cc2cc(NC(=O)CCN3CCOCC3)ccc2O[C@@H]1CN(C)S(=O)(=O)c1ccc(Cl)cc1	-3	-3	/	1	/	/
COc1ccc(/C=C/C(=O)c2cc3c(cc2N)OCO3)cc1	-12	/	-3	38*	-15	-30%
C[C@@H]1CN([C@@H](C)CO)C(=O)c2cc(NS(=O)(=O)c3ccc(F)cc3)ccc2O[C@@H](C)CCCCO[C@H]1CN(C)S(=O)(=O)c1ccc(F)cc1	/	-11	/	/	-13	/
CCC(=O)NC(c1ccc(N(C)C)cc1)c1c(O)ccc2ccccc12 (centres undefined)	-8	-2	0	24	-2	-17%
C[C@H](CO)N1C[C@H](C)[C@H](CN(C)S(=O)(=O)c2ccc(F)cc2)Oc2cc(C3=CCCCC3)ccc2S1(=O)=O	6	8	/	0	/	/
CC1=NN(c2ccccc2)C(=O)/C1=C/C=C/c1ccc(N(C)C)cc1	3	/	-5	67*	-12	-41%

Screens: PubChem BioAssay, Broad Institute
